High-throughput results as filed in PubChem BioAssay.
TLR9-MyD88 block = inhibitors of TLR9-MyD88 association in cells, primary screen, cell-based, CHO, BLA complementation, fluorescence; Toll-like receptor 9 (Homo sapiens) + Myeloid differentiation primary response protein …; CCF4 FRET ratio; inhibition, % at 4.98 µM; 340,000 compounds, 0.21% hits; AID 504734, 2011;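 active = inhibition above the mean over all tested compounds plus 3 SD, cut at about 21% in these data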;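 note: 0% = DMSO only wells and 100% = clavulanate BLA inhibitor control wells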
UPR CHOP act = activators of apoptotic CHOP UPR arm, primary screen, cell-based, CHO-CHOP luciferase reporter, luminescence, uHTS; 330,000 compounds, 0.34% hits; activation, % at 10 µM; UPR activation; percent of tunicamycin response over DMSO baseline; AID 449763, 2010;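 active = at 10 µM dose, activation of 40% or more, normalized to positive control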;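 note: 100% = tunicamycin at 10 µg/mL and 0% = DMSO alone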
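System: CHO CHOP reporter cells. Amount: 500 cells per well. Buffer or medium: F12 medium, 10% FBS. Compound dosing: one dose, 10 µM in 0.5% DMSO. Incubation: 6 h compound exposure at 37 °C after overnight seeding. Technique: Steady-Glo luciferase luminescence. Benchmarks: tunicamycin and DMSO controls.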
CHOP inhibitor = inhibitors of CHOP promoter induction, primary screen, cell-based, unfolded protein response, luciferase reporter; CHO-K1 CHOP-promoter luciferase, tunicamycin-induced, 15-18 h; inhibition, % at 10 µM; 220,000 compounds, 3.8% hits;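 active = compounds that reduced the stress-induced luciferase reporter signal by more than about 70% of percent inhibition, limit read from the data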;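 note: 0% = tunicamycin plus vehicle and 100% = wells without tunicamycin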
TLR4-MyD88 BLA = inhibitors of TLR4-MyD88 association in cells, primary screen, cell-based, HeLa CL3-4, BLA complementation, FRET ratio | inhibition, % at 8.4 µM | HeLa CL3-4 TLR4/MyD88 BLA complementation | Toll-like receptor 4 (Homo sapiens) + Myeloid differentiation primary response protein … | 200,000 compounds, 0.18% hits; in the data active = inhibition above about 25%;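 note: 0% = vehicle and 100% = reference inhibitor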
NOD2-RIPK2 inh = NOD2-RIPK2 binding disruptors in cells, primary screen, fluorescence, CHO cells, BLA complementation. Receptor-interacting serine/threonine-protein kinase 2 (Homo sapiens), O43353. CCF4 ratio. inhibition, % at 4.98 µM. 360,000 compounds, 0.38% hits; in the data active = inhibition above about 21%;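 note: 0% = vehicle only and 100% = reference blocker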
Target sequence (O43353 whole entry, looked up): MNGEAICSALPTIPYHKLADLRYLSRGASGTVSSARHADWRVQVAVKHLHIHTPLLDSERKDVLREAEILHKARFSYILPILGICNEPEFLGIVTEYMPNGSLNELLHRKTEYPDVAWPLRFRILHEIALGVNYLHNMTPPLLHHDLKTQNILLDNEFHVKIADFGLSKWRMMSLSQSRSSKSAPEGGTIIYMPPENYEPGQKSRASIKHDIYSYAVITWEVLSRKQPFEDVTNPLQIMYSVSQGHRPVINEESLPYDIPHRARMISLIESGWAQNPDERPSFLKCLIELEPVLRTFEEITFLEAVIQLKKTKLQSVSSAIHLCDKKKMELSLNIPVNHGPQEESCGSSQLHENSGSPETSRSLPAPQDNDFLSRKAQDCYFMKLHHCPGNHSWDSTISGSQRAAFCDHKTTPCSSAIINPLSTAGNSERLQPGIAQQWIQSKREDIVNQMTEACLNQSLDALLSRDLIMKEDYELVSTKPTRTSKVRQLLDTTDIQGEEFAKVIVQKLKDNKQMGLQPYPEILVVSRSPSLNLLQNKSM
XBP1 UPR activ = activators of adaptive XBP1 UPR arm, primary screen, cell-based, CHO-XBP1 luciferase reporter, luminescence, uHTS; IRE1-XBP1 UPR activation; percent of tunicamycin response, DMSO as zero; activation, % at 20 µM; 330,000 compounds, 0.33% hits;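 active = versus positive control, 20 µM dose yields 30% or more activation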;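 note: 100% = tunicamycin at 10 µg/mL and 0% = DMSO only wells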
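Material – CHO cell line with stable XBP1 luciferase reporter · Buffer or medium – F12 plus 10% FBS · Compound – single point, 20 µM final compound, 1% DMSO · Schedule – 16-18 h cell attachment at 37 °C, then 6 h compound exposure · Signal – Steady-Glo luminescence read · Benchmarks – high control tunicamycin 10 µg/mL final, low control DMSO vehicle only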
XBP1 UPR conf = IRE1-XBP1 UPR arm activators, confirmation, cell-based, CHO-XBP1 luciferase reporter, luminescence, single concentration | shares compounds with XBP1 UPR activ | activation, % at 20 µM | 1,000 compounds, 63% hits | AID 485299, 2010;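 active = reporter signal at least 30% of the positive control's activation in two or more of four replicate wells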;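 note: plate controls were DMSO negative control for no effect and tunicamycin 10 µg/mL positive control for full effect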
Active calls of the source: *; · = no result shown. This is one part of a sample in which hits are shown more often than they occur.

SMILES | TLR9-MyD88 block | UPR CHOP act | CHOP inhibitor | TLR4-MyD88 BLA | NOD2-RIPK2 inh | XBP1 UPR activ | XBP1 UPR conf
Cc1cc(C)c(S(=O)(=O)N2CCCC(C(=O)NCc3cccnc3)C2)c(C)c1 (configuration not stated) | -10 | 2 | · | · | 5 | -5 | ·
CCc1ccc2[nH]c3nc(SCc4nnc(-c5ccc(C)cc5)o4)nnc3c2c1 | 0 | 10 | 28 | -14 | -10 | 95* | 93*
Cc1[nH]n(-c2ncc(-c3ccc(Cl)cc3)s2)c(=O)c1C(c1ccc(Cl)cc1)C(C#N)C#N (configuration not stated) | -8 | 4 | -3 | -9 | 0 | 1 | ·
Cc1ccc(NC(=O)Cn2c(/C=C/c3ccccc3)nc3ccccc32)cc1C | -10 | 27 | 28 | -3 | 2 | 51* | 35*
COc1ccc(Cc2nnc(N/N=C/c3ccc(N(C)C)cc3)[nH]c2=O)cc1OC | 3 | 13 | -45 | · | 0 | 31* | 51*
CC(C)c1ccc(C2C3=C(COC3=O)Nc3cc4c(cc32)OCO4)cc1 (configuration not stated) | 8 | 4 | -25 | 2 | -1 | 43* | 93*
Cc1cc(C(=O)CSc2nncs2)c(C)n1Cc1ccco1 | -11 | 0 | 11 | 6 | -10 | -8 | ·
CCc1ccc(-c2cc(C(F)(F)F)n3nc(C(=O)Nc4cnn(Cc5ccc(C)cc5)c4)cc3n2)s1 | 7 | 27 | 4 | -5 | -3 | 75* | 288*
COc1ccc(-c2nn(-c3ccccc3)cc2C(=O)N/N=C/c2ccc([N+](=O)[O-])o2)cc1 | 1 | 36 | 90* | -8 | 1 | 38* | 13
CCOC(=O)n1c(=O)n(Cc2ccccc2)c2ccccc21 | 3 | 2 | 48 | -1 | -1 | -3 | ·
COc1ccc(OC)c(NC(=O)c2cc3oc4ccccc4c3cc2O)c1 | 8 | 2 | 28 | · | -1 | 37* | 6
O=C(Oc1ccccc1/C=C\C(=O)c1cc2ccccc2o1)c1cccc(F)c1 | -6 | 26 | -10 | 9 | 6 | 39* | 60*
C[C@@H]1CCCCO[C@@H](CN(C)C(=O)Nc2ccc3c(c2)OCO3)[C@@H](C)CN([C@H](C)CO)C(=O)c2cc(N(C)C)ccc2O1 | 0 | · | · | · | 3 | · | ·
O=S(=O)(Nc1ccc2oc(-c3ccccc3)nc2c1)c1ccccc1 | 0 | 4 | · | -11 | 1 | 5 | ·
CC(C)c1ccc(/C=C/C(=O)Nc2nc3ccc([N+](=O)[O-])cc3s2)cc1 | -4 | 17 | 53 | 9 | -4 | 50* | 32*
CC(OC(=O)c1c2c(nc3ccccc13)/C(=C\c1ccc3c(c1)OCO3)CCC2)C(=O)Nc1ccc(S(N)(=O)=O)cc1 (configuration not stated) | 5 | · | 8 | 12 | 4 | · | ·
CC(=O)c1ccc2c(c1)CCN2 | -5 | · | · | · | -7 | · | ·
Cc1ccc(C(=O)NNC(=S)NC(=O)c2ccccc2)cc1 | 6 | -1 | · | · | -7 | 3 | ·
O=C(NN=Cc1ccc(O)c(O)c1)c1ccccc1 | · | · | · | · | 2 | · | ·
COC(=O)c1ccccc1NC(=O)c1ccc(-c2cccc(Cl)c2)o1 | 2 | 14 | 67 | -2 | 2 | 52* | 15
C[C@H]1CN(C2CCCCC2)C(=O)[C@@H]1CC(=O)Nc1ccc(Br)cc1 | 5 | · | · | · | -13 | · | ·
O=C(CC[C@H]1O[C@@H](n2cnc3c(NC(=O)c4ccccc4)ncnc32)[C@H](O)[C@@H]1O)NCc1ccccn1 | · | · | · | · | 10 | · | ·
CN1CCN(/C=N/c2c(C#N)cnn2C)CC1 | 1 | -2 | -31 | -5 | 5 | -1 | ·
Cc1nc(NC(=O)CSc2ccc(-c3nc4ccccc4[nH]3)cn2)sc1C | 3 | 11 | 42 | 8 | 4 | 54* | 85*
